# Several values for one entry are separate records, joined by “and”; a condition that tells them apart may be missing. Equal entries are not always repeated.
# Columns and labels:
# HEK-293T = assay: Multiplex assay against HEK293T; assay type: toxicity, cell-based; settings: human, number of replicates 2
# Procedure, shortened: (§1)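 With compound added, live cells were imaged on a CQ1 microscope at 37°C and 5% CO2; staining with Hoechst33342, BioTracker Green Microtubule Cytoskeleton Dye, MitoTracker Red and Annexin V Alexa Fluor 680 had been done at seeding. The CellPathfinder machine-learning gating scheme split cells into Hoechst high-intensity objects or normal cells, normal cells into healthy, pyknosed or fragmented nuclei, and pyknosed cells into mitotic or apoptotic. The tubulin, mitochondrial-mass and membrane-permeability phenotypes are per cents of healthy-nucleus cells.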
# U2OS = assay: Multiplex assay against U2OS; assay type: toxicity, cell-based; settings: human, number of replicates 2; procedure, shortened: as §1
# [1] = 12 h, 1 µM, compound concentration 1 uM
# [2] = 12 h, 10 µM, compound concentration 10 uM
# [3] = 24 h, 1 µM, compound concentration 1 uM
# [4] = 24 h, 10 µM, compound concentration 10 uM
# [5] = 48 h, 1 µM, compound concentration 1 uM
# [6] = 48 h, 10 µM, compound concentration 10 uM
compound,measurement,setting,value
CCn1ccc(Nc2ncc3c(n2)-c2c(nn(C)c2-c2ccc(-c4cnn(C)c4)cc2Cl)CC3)n1,Population Apoptotic (%),HEK-293T; [1],31% and 47%
same,Population Fragmented Nuclei (%),HEK-293T; [1],3%
same,Population Healthy Nuclei (%),HEK-293T; [1],87% and 84%
same,Population Hoechst High Intensity Objects (%),HEK-293T; [1],14% and 10%
same,Population Membrane Permeable-Phenotype (%),HEK-293T; [1],1% and 0%
same,Population Mitochondria Different-Phenotype (%),HEK-293T; [1],44% and 42%
same,Population Mitotic Cells (%),HEK-293T; [1],68% and 52%
same,Population Normal (%),HEK-293T; [1],85% and 89%
same,Population Pyknosed Nuclei (%),HEK-293T; [1],8% and 12%
same,Population Tubulin-Different-Phenotype (%),HEK-293T; [1],84% and 81%
same,Total Cell Count,HEK-293T; [1],429 and 424
same,Population Apoptotic (%),HEK-293T; [2],76% and 63%
same,Population Fragmented Nuclei (%),HEK-293T; [2],4% and 9%
same,Population Healthy Nuclei (%),HEK-293T; [2],86% and 80%
same,Population Hoechst High Intensity Objects (%),HEK-293T; [2],11%
same,Population Membrane Permeable-Phenotype (%),HEK-293T; [2],3% and 0%
same,Population Mitochondria Different-Phenotype (%),HEK-293T; [2],58% and 68%
same,Population Mitotic Cells (%),HEK-293T; [2],24% and 36%
same,Population Normal (%),HEK-293T; [2],88%
same,Population Pyknosed Nuclei (%),HEK-293T; [2],8% and 10%
same,Population Tubulin-Different-Phenotype (%),HEK-293T; [2],92% and 94%
same,Total Cell Count,HEK-293T; [2],332 and 321
same,Population Apoptotic (%),HEK-293T; [3],26% and 62%
same,Population Fragmented Nuclei (%),HEK-293T; [3],5%
same,Population Healthy Nuclei (%),HEK-293T; [3],87% and 85%
same,Population Hoechst High Intensity Objects (%),HEK-293T; [3],13% and 15%
same,Population Membrane Permeable-Phenotype (%),HEK-293T; [3],1%
same,Population Mitochondria Different-Phenotype (%),HEK-293T; [3],40% and 28%
same,Population Mitotic Cells (%),HEK-293T; [3],73% and 37%
same,Population Normal (%),HEK-293T; [3],86% and 84%
same,Population Pyknosed Nuclei (%),HEK-293T; [3],7% and 9%
same,Population Tubulin-Different-Phenotype (%),HEK-293T; [3],80% and 69%
same,Total Cell Count,HEK-293T; [3],473 and 512
same,Population Apoptotic (%),HEK-293T; [4],72% and 81%
same,Population Fragmented Nuclei (%),HEK-293T; [4],4% and 11%
same,Population Healthy Nuclei (%),HEK-293T; [4],89% and 80%
same,Population Hoechst High Intensity Objects (%),HEK-293T; [4],15% and 18%
same,Population Membrane Permeable-Phenotype (%),HEK-293T; [4],0% and 1%
same,Population Mitochondria Different-Phenotype (%),HEK-293T; [4],34% and 45%
same,Population Mitotic Cells (%),HEK-293T; [4],27% and 18%
same,Population Normal (%),HEK-293T; [4],84% and 81%
same,Population Pyknosed Nuclei (%),HEK-293T; [4],5% and 8%
same,Population Tubulin-Different-Phenotype (%),HEK-293T; [4],80%
same,Total Cell Count,HEK-293T; [4],438 and 393
same,Population Apoptotic (%),HEK-293T; [5],52% and 61%
same,Population Fragmented Nuclei (%),HEK-293T; [5],13% and 10%
same,Population Healthy Nuclei (%),HEK-293T; [5],83% and 85%
same,Population Hoechst High Intensity Objects (%),HEK-293T; [5],20%
same,Population Membrane Permeable-Phenotype (%),HEK-293T; [5],4% and 2%
same,Population Mitochondria Different-Phenotype (%),HEK-293T; [5],7% and 12%
same,Population Mitotic Cells (%),HEK-293T; [5],47% and 38%
same,Population Normal (%),HEK-293T; [5],79%
same,Population Pyknosed Nuclei (%),HEK-293T; [5],2% and 3%
same,Population Tubulin-Different-Phenotype (%),HEK-293T; [5],60% and 59%
same,Total Cell Count,HEK-293T; [5],930 and 827
same,Population Apoptotic (%),HEK-293T; [6],41% and 52%
same,Population Fragmented Nuclei (%),HEK-293T; [6],11% and 14%
same,Population Healthy Nuclei (%),HEK-293T; [6],85% and 82%
same,Population Hoechst High Intensity Objects (%),HEK-293T; [6],14% and 18%
same,Population Membrane Permeable-Phenotype (%),HEK-293T; [6],2% and 0%
same,Population Mitochondria Different-Phenotype (%),HEK-293T; [6],11% and 15%
same,Population Mitotic Cells (%),HEK-293T; [6],58% and 47%
same,Population Normal (%),HEK-293T; [6],85% and 81%
same,Population Pyknosed Nuclei (%),HEK-293T; [6],2% and 3%
same,Population Tubulin-Different-Phenotype (%),HEK-293T; [6],65% and 63%
same,Total Cell Count,HEK-293T; [6],674 and 549
same,Population Apoptotic (%),U2OS; [1],62% and 57%
same,Population Fragmented Nuclei (%),U2OS; [1],5% and 15%
same,Population Healthy Nuclei (%),U2OS; [1],83% and 63%
same,Population Hoechst High Intensity Objects (%),U2OS; [1],0%
same,Population Mitochondria Different-Phenotype (%),U2OS; [1],1% and 9%
same,Population Mitotic Cells (%),U2OS; [1],37% and 42%
same,Population Normal (%),U2OS; [1],100%
same,Population Pyknosed Nuclei (%),U2OS; [1],11% and 21%
same,Population Tubulin-Different-Phenotype (%),U2OS; [1],78% and 47%
same,Population Apoptotic (%),U2OS; [2],62% and 66%
same,Population Fragmented Nuclei (%),U2OS; [2],3% and 4%
same,Population Healthy Nuclei (%),U2OS; [2],71% and 83%
same,Population Hoechst High Intensity Objects (%),U2OS; [2],0%
same,Population Membrane Permeable-Phenotype (%),U2OS; [2],13% and 4%
same,Population Mitochondria Different-Phenotype (%),U2OS; [2],8% and 4%
same,Population Mitotic Cells (%),U2OS; [2],37% and 33%
same,Population Normal (%),U2OS; [2],100%
same,Population Pyknosed Nuclei (%),U2OS; [2],25% and 11%
same,Population Tubulin-Different-Phenotype (%),U2OS; [2],39% and 29%
same,Population Apoptotic (%),U2OS; [3],70% and 62%
same,Population Healthy Nuclei (%),U2OS; [3],85% and 64%
same,Population Hoechst High Intensity Objects (%),U2OS; [3],0%
same,Population Mitochondria Different-Phenotype (%),U2OS; [3],1% and 6%
same,Population Mitotic Cells (%),U2OS; [3],29% and 37%
same,Population Normal (%),U2OS; [3],99% and 100%
same,Population Pyknosed Nuclei (%),U2OS; [3],9% and 17%
same,Population Tubulin-Different-Phenotype (%),U2OS; [3],76% and 37%

# Reference: ChEMBL document CHEMBL5303300, “EUbOPEN Chemogenomics Library - Multiplex” (2023)
